# Test results reported in ChEMBL document CHEMBL3588770, “Novel spirohydantoin derivative as a potent multireceptor-active antipsychotic and antidepressant agent” (Bioorg Med Chem, 2015).
# The source made the active and inactive calls. The rule behind the calls is not given here.
# Tests used:
# [1] = molecular target: D(2) dopamine receptor (Rattus norvegicus, UniProt P61169); assay: Displacement of [3H]spiperone from D2 receptor in rat striatum by liquid scintillation counting analysis
# Method in brief: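 Rat striatal membranes with [3H]-spiperone. Compounds were tested in triplicate at 7–8 concentrations (10⁻¹¹–10⁻⁴). Ki values were calculated.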
# [2] = molecular target: T1, 5-hydroxytryptamine receptor 1A (Rattus norvegicus, UniProt P19327); assay: Displacement of [3H]-8-OH-DPAT from 5-HT1A receptor in rat hippocampal membrane by liquid scintillation analysis; assay type: cell membranes, Hippocampus
# T1 sequence (P19327 whole entry): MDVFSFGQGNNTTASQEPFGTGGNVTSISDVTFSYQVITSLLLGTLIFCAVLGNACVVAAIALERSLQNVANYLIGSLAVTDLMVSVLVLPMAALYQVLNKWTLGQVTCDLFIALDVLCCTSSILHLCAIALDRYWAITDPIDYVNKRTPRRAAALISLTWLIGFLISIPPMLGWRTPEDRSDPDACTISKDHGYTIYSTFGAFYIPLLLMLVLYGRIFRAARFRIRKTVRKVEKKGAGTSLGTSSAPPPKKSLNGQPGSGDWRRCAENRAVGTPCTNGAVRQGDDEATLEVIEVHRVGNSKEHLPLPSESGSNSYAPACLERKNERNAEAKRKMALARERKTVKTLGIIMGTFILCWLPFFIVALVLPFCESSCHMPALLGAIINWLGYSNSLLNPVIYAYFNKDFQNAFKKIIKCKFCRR
# Method in brief: (§1)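 Native rat membranes were used: hippocampus with [3H]-8-OH-DPAT (170 Ci/mmol) and 5-HT for non-specific binding; cortex with [3H]-ketanserin (88.0 Ci/mmol) and methysergide; hypothalamus with [3H]-5-CT (34.5 Ci/mmol) and 5-HT. Compounds were tested in triplicate at 7–8 concentrations (10⁻¹¹–10⁻⁴ M). Read-out was liquid scintillation counting. Ki came from nonlinear regression with Cheng-Prusoff, as the mean of at least two experiments.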
# [3] = molecular target: 5-hydroxytryptamine receptor 2A (Rattus norvegicus, UniProt P14842); assay: Displacement of [3H]ketanserin from 5-HT2A receptor in rat cortical membrane by liquid scintillation analysis; assay type: cell membranes; method in brief: as §1
# 5-hydroxytryptamine receptor 2A, sequence (P14842 whole entry): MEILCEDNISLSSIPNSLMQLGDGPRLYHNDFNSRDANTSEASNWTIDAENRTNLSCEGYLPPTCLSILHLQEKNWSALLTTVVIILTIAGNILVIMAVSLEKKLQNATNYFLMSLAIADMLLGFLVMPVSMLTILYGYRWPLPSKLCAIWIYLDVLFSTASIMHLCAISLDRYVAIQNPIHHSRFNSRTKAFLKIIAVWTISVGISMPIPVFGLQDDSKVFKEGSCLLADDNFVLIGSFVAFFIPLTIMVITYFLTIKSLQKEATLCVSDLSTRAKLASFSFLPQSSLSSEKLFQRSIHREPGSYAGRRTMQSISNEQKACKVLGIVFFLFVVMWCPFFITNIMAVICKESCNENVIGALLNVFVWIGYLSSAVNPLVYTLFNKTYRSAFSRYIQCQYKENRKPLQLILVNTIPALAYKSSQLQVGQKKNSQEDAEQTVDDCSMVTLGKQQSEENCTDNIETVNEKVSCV
# [4] = molecular target: 5-hydroxytryptamine receptor 7 (Rattus norvegicus, UniProt P32305); assay: Displacement of [3H]-5-CT from 5-HT7 receptor in rat hypothalamic membrane by liquid scintillation analysis; assay type: cell membranes; method in brief: as §1
# 5-hydroxytryptamine receptor 7, sequence (P32305 whole entry): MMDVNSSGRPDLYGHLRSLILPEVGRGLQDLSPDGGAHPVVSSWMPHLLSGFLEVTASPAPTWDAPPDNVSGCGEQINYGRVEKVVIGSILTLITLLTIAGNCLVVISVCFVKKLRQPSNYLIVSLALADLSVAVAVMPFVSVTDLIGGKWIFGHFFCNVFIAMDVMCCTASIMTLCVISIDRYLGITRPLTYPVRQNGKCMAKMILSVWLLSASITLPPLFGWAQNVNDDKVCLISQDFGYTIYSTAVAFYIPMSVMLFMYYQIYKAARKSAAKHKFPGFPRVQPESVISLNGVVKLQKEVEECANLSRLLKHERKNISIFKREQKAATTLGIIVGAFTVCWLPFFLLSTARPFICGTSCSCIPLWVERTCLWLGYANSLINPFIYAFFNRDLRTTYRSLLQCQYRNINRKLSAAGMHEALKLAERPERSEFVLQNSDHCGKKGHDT
# [5] = system: Mus musculus; assay: Antipsychotic activity in ip dosed CD-1 mouse assessed as inhibition of D-amphetamine-induced hyperlocomotor activity; assay type: functional, organism-based
# Method in brief: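 Male CD-1 mice, 8-10 per dose. d-Amphetamine was given s.c. 30 min pretest; test compound i.p. 60 min pretest in 1% Tween 80. After 30 min habituation in the activity monitor, ambulation crossings were counted for 1 h, recorded every 5 min.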
# [6] = system: Mus musculus; assay: Toxicity in ip dosed spontaneous locomotor activity CD-1 mouse model assessed as dose required to cause sedation; assay type: organism-based; details: in vivo
# Method in brief: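 CD-1 mice, 8-10 per dose, with compound given i.p. in 1% Tween 80 suspension 60 min before testing. After 30 min habituation in individual cages, ambulation (channel crossings) was counted over 1 h, recorded every 5 min. Mean ± SEM, one-way ANOVA with Bonferroni test.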
# [7] = system: Mus musculus; assay: Anti-depressant like activity in Swiss albino mouse assessed as shortening of immobility time at 0.01 to 0.1 mg/kg, ip by forced swim test; assay type: functional, organism-based
# [8] = system: Mus musculus; assay: Antianxiety-like activity in Swiss albino mouse assessed as number of punished crossings at 0.06 to 0.5 mg/kg, ip by four-plate test; assay type: functional, organism-based
# Method in brief: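 Four-plate test in male Swiss albino mice, 8-10 per dose, dosed i.p. in Tween 80 vehicle. After 15-s habituation, a 0.8 mA, 0.5 s foot shock was given at each plate crossing, with a 3 s shock-free interval. Punished crossings were counted over a 1-min session.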
# [9] = system: Mus musculus; assay: Toxicity in ip dosed CD-1 mouse assessed as minimum dose required for induction of catalepsy by bar test; assay type: organism-based; details: in vivo
# Method in brief: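 Male CD-1 mice, 10 per group, given compound i.p. (1% Tween 80 suspension). Forelimbs were placed on a horizontal rod 4 cm high at 30, 60 and 120 min. Catalepsy was scored up to 3 (≥60 s on bar). Minimum cataleptogenic dose is the lowest dose giving a mean score ≥1 at any of those times.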
# D(2) dopamine receptor, sequence (P61169 whole entry): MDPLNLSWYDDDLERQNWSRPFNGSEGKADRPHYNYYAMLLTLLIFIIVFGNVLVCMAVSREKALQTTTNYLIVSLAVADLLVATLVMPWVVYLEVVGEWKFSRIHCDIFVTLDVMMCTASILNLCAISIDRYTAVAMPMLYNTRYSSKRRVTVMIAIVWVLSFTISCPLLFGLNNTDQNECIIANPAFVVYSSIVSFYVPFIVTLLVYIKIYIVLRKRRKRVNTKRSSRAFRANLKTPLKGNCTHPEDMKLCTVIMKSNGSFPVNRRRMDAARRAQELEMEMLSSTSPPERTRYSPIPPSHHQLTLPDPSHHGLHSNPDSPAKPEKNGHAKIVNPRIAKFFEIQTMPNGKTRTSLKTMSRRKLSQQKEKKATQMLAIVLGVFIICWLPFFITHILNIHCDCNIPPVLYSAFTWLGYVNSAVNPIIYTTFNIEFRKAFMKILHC
Structure (SMILES),Ki [1] [nM],Ki [2] [nM],Ki [3] [nM],Ki [4] [nM],inhibition [5],Activity [6] [mg/kg],inhibition [7],Activity [8],Activity [9] [mg/kg]
O=C1CCc2ccc(OCCCCN3CCN(c4cccc(Cl)c4Cl)CC3)cc2N1 [ARIPIPRAZOLE],,,,,Dose-dependent effect,1,inactive,inactive,1
O=C1NC2(CCCc3ccccc32)C(=O)N1CCCCN1CCN(c2cccc(C(F)(F)F)c2)CC1 (centres undefined),608,5.3,157,117,,,,,
O=C1NC2(CCC(c3ccccc3)CC2)C(=O)N1CCCCN1CCN(c2cccc(C(F)(F)F)c2)CC1 (centres undefined),> 10000,22,122,379,,,,,
O=C1NC2(CCc3ccccc32)C(=O)N1CCCCN1CCN(c2cccc(C(F)(F)F)c2)CC1 (centres undefined),412,6,87,67,,,,,
COc1ccccc1N1CCN(CCCCN2C(=O)NC3(CCC(c4ccccc4)CC3)C2=O)CC1 (centres undefined),79,3,75,130,,,,,

# The next lines start with results.
Ki [1] [nM],Ki [2] [nM],Ki [3] [nM],Ki [4] [nM],Structure (SMILES),inhibition [5],Activity [6] [mg/kg],inhibition [7],Activity [8],Activity [9] [mg/kg]
> 10000,30,38,768,O=C1NC2(CCC(c3ccccc3)CC2)C(=O)N1CCCCN1CCN(c2cccc(Cl)c2)CC1 (centres undefined),,,,,
,35,48,515,O=C1NC2(CCC(c3ccccc3)CC2)C(=O)N1CCCCN1CCN(c2ccccc2)CC1 (centres undefined),,,,,
,113,171,43,O=C1NC2(CCCCC2c2ccccc2)C(=O)N1CCCCN1CCN(c2cccc(Cl)c2)CC1 (centres undefined),,,,,
,42,498,63,COc1ccccc1N1CCN(CCCCN2C(=O)NC3(CCCCC3c3ccccc3)C2=O)CC1 (centres undefined),,,,,
743,13,77,116,O=C1NC2(CCCc3ccccc32)C(=O)N1CCCCN1CCN(c2ccccc2)CC1 (centres undefined),,,,,
,75,111,93,O=C1NC2(CCc3ccccc32)C(=O)N1CCCCN1CCN(c2ccccc2)CC1 (centres undefined),,,,,
,306,414,1500,O=C1NC2(CCCCC2c2ccccc2)C(=O)N1CCCCN1CCN(c2ccccc2)CC1 (centres undefined),,,,,
